From PubChem BioAssay
Most compounds without a hit are left out; they make up all but 2.5% or so of the library.
Ins promoter up: MIN6 insulin promoter up-regulation; MIN6 insulin promoter-GFP reporter, high-content imaging; stronger effect = higher value; z-score at 5 µM; 190,000 compounds, 0.3% hits; AID 1625;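 active means z-score above 3 at 5 µM with at least 500 cells counted in the well; inconclusive means wells under 500 cells, flagged as cytotoxic or low count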
NPY Y1 blocker: blocks the human neuropeptide Y Y1 receptor. P25929. HEK293-CNG Y1 cells, membrane potential fluorescence; NPY at EC95, then isoproterenol. inhibition, % at 3.6 µM. 200,000 compounds, 1% hits;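 active means inhibition above the campaign mean inhibition of all tested compounds plus 3 SD, cut at about 20% in these data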
Target sequence (P25929 whole entry, looked up): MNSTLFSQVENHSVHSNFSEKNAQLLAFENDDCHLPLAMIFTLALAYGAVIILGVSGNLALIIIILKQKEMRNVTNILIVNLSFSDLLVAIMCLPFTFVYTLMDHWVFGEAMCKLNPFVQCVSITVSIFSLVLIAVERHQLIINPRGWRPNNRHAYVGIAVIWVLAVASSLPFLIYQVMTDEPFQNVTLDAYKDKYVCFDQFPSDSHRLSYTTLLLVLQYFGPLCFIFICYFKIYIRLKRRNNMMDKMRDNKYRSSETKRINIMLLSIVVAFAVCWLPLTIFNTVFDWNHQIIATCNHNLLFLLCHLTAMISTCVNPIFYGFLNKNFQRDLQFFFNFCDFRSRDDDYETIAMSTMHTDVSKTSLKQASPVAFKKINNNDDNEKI
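Material: HEK293 Y1/CNG channel cell line; also added: NPY (25 nM), isoproterenol (1 µM), Ro 20-1724 (25 µM); doses: one concentration, 3.6 µM, in 0.4% DMSO; schedule: compound incubation 1 h at room temperature, readout 45 min post-stimulation; technique: membrane potential fluorescence; measure: fluorescence ratio normalized to % inhibition between controls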
Insulin prom inh: TRM-6 insulin promoter activity inhibition; inhibition, % at 2 µM; TRM-6 cells (human fetal islet line), insulin promoter-eGFP reporter, imaging; reporter expression induced with tamoxifen; 130,000 compounds, 0.9% hits;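 active means inhibition above the mean plus 3 SD, with well images judged a real hit on visual review, cut at about 60% in these data, passing the limit was not always enough; inconclusive means inhibition over the cutoff but images rejected on review; inactive means inhibition not above the cutoff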
NPY-Y2 PAM-ag: human NPY-Y2 potentiation or agonism, primary screen; activation, % at 3.6 µM; 220,000 compounds, 0.45% hits; cells expressing NPY-Y2, potentiator/agonist read-out; AID 1359; P49146; in the data active means activation above about 27%;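 further: cells stimulated with NPY near EC25 plus isoproterenol at EC100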
Target sequence (P49146 whole entry, looked up): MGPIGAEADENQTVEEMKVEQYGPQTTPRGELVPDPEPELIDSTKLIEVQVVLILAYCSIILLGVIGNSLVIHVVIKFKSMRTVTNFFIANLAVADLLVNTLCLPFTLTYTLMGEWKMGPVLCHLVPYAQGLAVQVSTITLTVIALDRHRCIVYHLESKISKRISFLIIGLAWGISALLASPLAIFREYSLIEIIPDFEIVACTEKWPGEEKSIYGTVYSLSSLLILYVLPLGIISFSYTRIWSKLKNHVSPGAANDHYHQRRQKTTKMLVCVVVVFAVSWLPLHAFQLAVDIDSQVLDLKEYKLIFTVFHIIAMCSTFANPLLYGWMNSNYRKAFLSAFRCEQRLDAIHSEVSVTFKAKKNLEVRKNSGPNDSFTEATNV
NPY Y2 blocker: antagonists of human neuropeptide Y receptor Y2; P49146; NPY-Y2 expressing cells, antagonist mode; inhibition, % at 2.7 µM; 140,000 compounds, 0.99% hits; AID 793; in the data active means inhibition above about 17%
NPY-Y1 PAM-ag: human NPY-Y1 potentiation or agonism, primary screen. NPY-Y1 expressing cells, potentiator/agonist activation. activation, % at 3.6 µM. 220,000 compounds, 0.37% hits. AID 1304; in the data active means activation above about 33%, passing the limit was not always enough;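 further: cells stimulated with NPY at EC10 then isoproterenol at EC100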
Large screens that a line does not name were inactive.

CCCc1n[nH]c2c1C(=O)C(C(=O)OC)C(C)(C)C2 (configuration not stated)	Ins promoter up 3.65
CN1C(=O)C2(C(C#N)=C(N)Oc3n[nH]c(-c4ccc(Cl)cc4)c32)c2ccccc21 (configuration not stated)	NPY-Y2 PAM-ag 42.8, NPY-Y1 PAM-ag 40.0 (no result: Insulin prom inh)
COc1ccc(OC)c(S(=O)(=O)N2CCN(c3ccccn3)CC2)c1	Insulin prom inh 74
O=C(NCc1ccc2c(c1)OCO2)c1ccc(CN2CCOCC2)cc1	Insulin prom inh 89
O=c1[nH]c2ccc(Cl)cc2c(O)c1-c1ccccc1	NPY Y2 blocker 18
COc1ccc(-c2c3c(=O)n(C)c(=O)n(C)c3cn2-c2cc(OC)ccc2OC)cc1	NPY Y1 blocker 21.0 (no result: Insulin prom inh)
N#C/C(=C/c1ccc(-c2cc(C(=O)O)cc(C(=O)O)c2)o1)c1nc2ccccc2s1	Ins promoter up 3.02 (no result: NPY Y2 blocker)
COc1ccc(C(C(=O)NC2CCCCC2)N(C(=O)c2sc(C)nc2C)c2ccccc2C)cc1 (configuration not stated)	none
Cc1ccc2c(C)c(C(=O)N(Cc3cccs3)C3CCS(=O)(=O)C3)oc2c1 (configuration not stated)	none
CCN(CC)CCNC(=O)c1ccc(NC(=O)c2ccc(F)cc2F)cc1	none (no result: Insulin prom inh, NPY Y2 blocker)
Cc1cc(C)n(-c2ccc(F)cc2CN2CCN(C3CCCC3)C(CCO)C2)n1 (configuration not stated)	NPY Y1 blocker 20 (no result: Insulin prom inh, NPY Y2 blocker)
CCCCn1c2c(c(=N)c3c1CCC3)CCC2	none
CC1=C/C(=N\OS(=O)(=O)c2ccccc2)C(C(C)C)=CC1=O	Ins promoter up inconclusive, NPY-Y2 PAM-ag 31
COc1ccc2cc3c(N)nn(C(=O)C4CCC(C(C)(C)C)CC4)c3nc2c1 (configuration not stated)	Insulin prom inh 60.0
CC1=C(C)/C(=N\OS(=O)(=O)c2ccc(C)cc2)C=CC1=O	none
CCOc1nc(CC)nc(NC(=O)NS(=O)(=O)c2ccccc2Cl)n1	none (no result: Insulin prom inh)
CCCCC(=O)Nc1nc2c(OC)cc([N+](=O)[O-])cc2s1	NPY-Y2 PAM-ag 33.0, NPY-Y1 PAM-ag 38.6 (no result: Insulin prom inh, NPY Y2 blocker)
CC(=O)c1ccc(OCC(O)CN2CCN(Cc3ccccc3)CC2)cc1 (configuration not stated)	none (no result: Insulin prom inh)
COc1ccc(-c2noc(COc3ccc4c(c3)OCO4)n2)cc1OC	NPY Y1 blocker 26.0
O=C(O)c1ccc2c(=O)n(-c3ccccc3F)c(=S)[nH]c2c1	none (no result: Ins promoter up, NPY Y2 blocker)
CCN1C(=O)C(O)(CC(=O)c2ccccn2)c2ccccc21 (configuration not stated)	Insulin prom inh 75 (no result: Ins promoter up)
O=C(CSc1ncnc2scc(-c3ccccc3)c12)N1CCN(c2ccccc2F)CC1	NPY Y1 blocker 33.2, NPY Y2 blocker 29.9 (no result: Ins promoter up)
Fc1ccc(C(c2nnnn2C2CCCC2)N2CCc3ccccc32)cc1 (configuration not stated)	none
COc1ccc(NC(=S)N2CCC(C(O)(c3ccccc3)c3ccccc3)CC2)cc1	none
O=[N+]([O-])c1ccc(N=Nc2c(Cl)cc(O)cc2Cl)cc1	Ins promoter up inconclusive, NPY-Y2 PAM-ag 64.9, NPY-Y1 PAM-ag 66.8 (no result: NPY Y1 blocker, Insulin prom inh, NPY Y2 blocker)
Cc1ccc(C(c2nnnn2C(C)(C)C)N(Cc2ccco2)Cc2cccs2)cc1 (configuration not stated)	NPY Y2 blocker 18 (no result: Insulin prom inh)
Cc1cccc(NC(=O)Cn2c(=O)oc3ccccc32)c1	none
CC1Cc2ccccc2N1CC(=O)NC(=O)NC1CCCCC1 (configuration not stated)	none (no result: Ins promoter up, Insulin prom inh, NPY Y2 blocker)
CCCC(c1nnnn1C1CCCCC1)N1CCN(C2CCCC2)CC1 (configuration not stated)	none (no result: Insulin prom inh)
Cc1cc(NC(=O)C23CC4CC(CC(C4)C2)C3)n[nH]1	none (no result: Insulin prom inh, NPY Y2 blocker)
CC(C)(C)C1CCc2c(sc3nc(SCC(=O)O)nc(N)c23)C1 (configuration not stated)	NPY-Y2 PAM-ag 101.1, NPY-Y1 PAM-ag 105.5 (no result: NPY Y1 blocker, Insulin prom inh, NPY Y2 blocker)
O=C1Nc2ccccc2/C1=N\N=C\C1=C(N2CCOCC2)C(=C\c2ccccc2)/CC1	NPY-Y2 PAM-ag 42, NPY-Y1 PAM-ag 46
CCOCCCn1c(=S)[nH]c2ncccc2c1=O	Insulin prom inh 100.0
CCOc1ccc(C(=O)NCCC2=CCCCC2)cc1OCC	none (no result: Insulin prom inh, NPY Y2 blocker)
CC(=O)c1cc(CC=C(C)C)c(O)cc1O	none
Cc1ccc(C(C)C)c(OCC(O)CN2CC(C)OC(C)C2)c1 (configuration not stated)	NPY-Y2 PAM-ag 91.8, NPY-Y1 PAM-ag 93.4
Cc1cccc(N/N=C(\C#N)S(=O)(=O)C(C)(C)C)c1	Insulin prom inh 91 (no result: NPY Y2 blocker)
CC(C)C(c1nnnn1Cc1ccco1)N1CCN(C2CCCC2)CC1 (configuration not stated)	none (no result: Insulin prom inh)
S=C(NCCc1ccccc1)Nc1c(Cl)cccc1Cl	none (no result: NPY Y1 blocker, Insulin prom inh, NPY Y2 blocker)
Cc1cccc2cc3c(N)c(C(=O)N4CCc5ccccc54)sc3nc12	Ins promoter up 4.42
CCCCNC(=O)COC(=O)c1ccc(F)cc1Cl	none (no result: Insulin prom inh, NPY Y2 blocker)
Cc1ccc(Cl)cc1N1CCN(CC(O)COC(C)C)CC1 (configuration not stated)	none (no result: NPY Y1 blocker, Insulin prom inh, NPY Y2 blocker)
OC(CNC1Cc2ccccc2C1)COc1ccc(F)cc1 (configuration not stated)	NPY-Y2 PAM-ag 74.3, NPY-Y1 PAM-ag 84.8 (no result: Ins promoter up, NPY Y1 blocker, Insulin prom inh, NPY Y2 blocker)
Cc1ccc(C(C(=O)NC(C)(C)C)N(Cc2ccco2)C(=O)Cn2nnc(-c3cccs3)n2)cc1 (configuration not stated)	NPY Y1 blocker 20.3, NPY Y2 blocker 34.4 (no result: Ins promoter up)
CCC(=O)Nc1cccc(C(=O)/C=C/c2cc(Br)ccc2OC)c1	Insulin prom inh 94
Cc1ccc(C(=O)O)cc1NC(=O)CCc1ccccc1	none (no result: NPY Y2 blocker)
O=C(Nc1ccc(Cl)cc1C(=O)NCC1CCCO1)c1ccco1 (configuration not stated)	Insulin prom inh 75
Cc1ccc(OCC(O)CN2CCN(CC(O)COC(C)C)CC2)c(C(C)(C)C)c1 (configuration not stated)	NPY-Y2 PAM-ag 93.0, NPY-Y1 PAM-ag 95.6
CC(C)(c1ccccc1)c1ccc(OCC(O)CNC2CCN(Cc3ccccc3)CC2)cc1 (configuration not stated)	Ins promoter up inconclusive, NPY Y1 blocker 21.4 (no result: NPY Y2 blocker)
CC(C)(C)n1nnnc1C(c1ccc(C(F)(F)F)cc1)N(Cc1ccc(F)cc1)Cc1ccco1 (configuration not stated)	NPY Y1 blocker 32, NPY Y2 blocker 26 (no result: Ins promoter up)
C(=C\c1ccccc1)/CN1CCN(Cc2nc(Cc3ccccc3)no2)CC1	none (no result: Insulin prom inh, NPY Y2 blocker)
Cc1ccc(CN2CCN(c3ccccn3)CC2)s1	Insulin prom inh 72
COc1cccc2c1C(=O)C=C(C)C2=O	NPY-Y2 PAM-ag 34.5, NPY-Y1 PAM-ag 51.5
CC1CCCC(NC(=O)C2c3ccccc3C(=O)N2Cc2cccs2)C1C (configuration not stated)	NPY Y1 blocker 34.6, NPY Y2 blocker 24.6
Cc1ccc(C(C)C)c(OCC(O)CN2CCN(CCO)CC2)c1 (configuration not stated)	NPY-Y2 PAM-ag 80.5, NPY-Y1 PAM-ag 101.5 (no result: Ins promoter up)
O=C(CN1c2ccccc2Sc2ccccc21)NNC(=S)Nc1ccc(Cl)cc1	none (no result: NPY Y1 blocker, Insulin prom inh, NPY Y2 blocker)
O=C(NC1CCCCC1)C(c1ccc(F)cc1)N(Cc1ccco1)C(=O)Cn1nnc2ccccc21 (configuration not stated)	NPY Y1 blocker 23.3, NPY Y2 blocker 35.9 (no result: Insulin prom inh)
CCCC(c1nnnn1Cc1ccc(F)cc1)N1CCN(C2CCCCC2)CC1 (configuration not stated)	NPY Y1 blocker 22.9, NPY Y2 blocker 31.4 (no result: Insulin prom inh)
CCS(=O)(=O)N1Cc2ccccc2CC1C(=O)OCC(=O)Nc1ccc(C)cc1 (configuration not stated)	Ins promoter up 5
Cc1cccc(OCCNc2nc3c(c(=O)n(C)c(=O)n3C)n2C)c1	Ins promoter up 4.2
COc1ccc(C(=O)NNC(=O)CSc2nnc(C)n2CC2CCCO2)cc1 (configuration not stated)	none (no result: Insulin prom inh, NPY Y2 blocker)
C/C=C(/C)C(=O)O[C@@H]1[C@H](OC(=O)C=C(C)C)c2c(ccc3ccc(=O)oc23)OC1(C)C	none
O=C(Nc1ccc(Cl)cc1C(=O)NCC1CCCO1)c1ccc(Cl)cc1Cl (configuration not stated)	none (no result: Insulin prom inh)
COC(=O)c1c[nH]n2c(=O)c(Cl)c(C)nc12	none
